ChEMBL document CHEMBL2163245 (J Med Chem, 2012)

Key:
[1] = target: T1, Potassium voltage-gated channel subfamily KQT member 2 (Homo sapiens, UniProt O43526); assay: Antagonist activity at KCNQ2 expressed in CHO cells incubated for 3 mins by automated patch clamp assay; format: functional, cell-based
[2] = target: T1, Potassium voltage-gated channel subfamily KQT member 2; assay: Agonist activity at KCNQ2 expressed in CHO cells incubated for 3 mins by automated patch clamp assay; format: functional, cell-based
How it was run: (§1)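 Ionworks Quattro population patch clamp on CHO cells stably expressing KCNQ2, 7,000 cells/well in extracellular solution (mM: 137 NaCl, 4 KCl, 1 MgCl2, 1.8 CaCl2, 10 HEPES, 10 glucose, pH 7.4), amphotericin B (50 μg/ml) perforation. Held -90 mV, 2,000 ms step to -10 mV; steady-state current at pulse end before and 3 min after compound; % change versus pre-compound current. Cells >100 pA and seal >30 MΩ only.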

[3] = Selectivity ratio of IC50 for KCNQ1 to KCNQ2
[4] = target: T1, Potassium voltage-gated channel subfamily KQT member 2; assay: Agonist activity at KCNQ2 expressed in CHO cells at 30 uM incubated for 3 mins by automated patch clamp assay; format: functional, cell-based; how it was run: as §1

T1 sequence (O43526 whole entry): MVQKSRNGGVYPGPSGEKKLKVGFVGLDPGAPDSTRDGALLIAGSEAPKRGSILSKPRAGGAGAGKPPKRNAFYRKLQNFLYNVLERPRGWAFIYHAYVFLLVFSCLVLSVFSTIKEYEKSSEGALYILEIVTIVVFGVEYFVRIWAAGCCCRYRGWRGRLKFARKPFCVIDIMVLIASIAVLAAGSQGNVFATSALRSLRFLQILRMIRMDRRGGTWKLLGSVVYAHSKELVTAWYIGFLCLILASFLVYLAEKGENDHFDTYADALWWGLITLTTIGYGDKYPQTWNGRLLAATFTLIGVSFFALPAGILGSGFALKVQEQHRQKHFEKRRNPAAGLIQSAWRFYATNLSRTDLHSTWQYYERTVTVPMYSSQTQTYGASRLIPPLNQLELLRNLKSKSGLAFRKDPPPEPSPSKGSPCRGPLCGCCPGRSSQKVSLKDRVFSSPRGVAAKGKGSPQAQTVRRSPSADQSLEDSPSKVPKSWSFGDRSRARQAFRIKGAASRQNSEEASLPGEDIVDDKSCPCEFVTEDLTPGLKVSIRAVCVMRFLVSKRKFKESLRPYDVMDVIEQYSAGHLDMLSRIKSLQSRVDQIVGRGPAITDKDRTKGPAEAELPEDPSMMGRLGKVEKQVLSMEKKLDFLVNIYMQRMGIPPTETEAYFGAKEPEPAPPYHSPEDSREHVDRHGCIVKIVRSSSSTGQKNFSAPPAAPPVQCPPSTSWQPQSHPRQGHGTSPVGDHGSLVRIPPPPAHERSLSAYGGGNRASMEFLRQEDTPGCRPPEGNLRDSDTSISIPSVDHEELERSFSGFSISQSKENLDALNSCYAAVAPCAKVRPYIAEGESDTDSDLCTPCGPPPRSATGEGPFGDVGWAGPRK

CC(C)(C(=O)Nc1ccccc1N1CCCC1)c1ccccc1
IC50 [1]: > 30000 nM

CCC(C(=O)Nc1ccccc1N1CCCC1)c1ccc(OC)cc1 (racemic)
IC50 [1]: 380 nM

CCC(C(=O)Nc1ccccc1-n1cccc1)c1ccccc1 (racemic)
IC50 [1]: 5270 nM

COc1ccc(CC(=O)Nc2ccccc2N2CCCC2)cc1
EC50 [2]: 1750 nM

CCC(C(=O)Nc1ccccc1N1CCCC1)c1cccc(OC)c1 (racemic)
IC50 [1]: 120 nM
Ratio IC50 [3]: > 40

CN(C)c1ccccc1NC(=O)Cc1cccc(Cl)c1
EC50 [2]: 27400 nM

CCC(C(=O)Nc1ccccc1N1CCCC1)c1ccc(F)cc1 (racemic)
IC50 [1]: 130 nM
Ratio IC50 [3]: > 40

O=C(Nc1ccccc1N1CCCC1)C1CCc2ccccc21 (racemic)
IC50 [1]: 330 nM

CN(Cc1ccccc1)c1ccccc1NC(=O)Cc1cccc(Cl)c1
EC50 [2]: > 30000 nM

O=C(Nc1ccccc1N1CCCC1)C(F)c1ccccc1 (configuration not stated)
EC50 [2]: 990 nM

C[C@H](C(=O)Nc1ccccc1N1CCCC1)c1ccccc1
Ratio IC50 [3]: > 40

O=C(Cc1cccc(Cl)c1)Nc1ccccc1-n1cccc1
EC50 [2]: 12300 nM

CCC(C(=O)Nc1ccccc1N1CCCC1)c1cccc(C(F)(F)F)c1 (racemic)
IC50 [1]: 390 nM
Ratio IC50 [3]: > 40

CCC(C(=O)Nc1ccccc1N1CCCC1)c1ccccc1Cl (racemic)
IC50 [1]: 3310 nM

O=C(Cc1ccccc1Cl)Nc1ccccc1N1CCCC1
EC50 [2]: 950 nM

O=C(Cc1cccc(Cl)c1)Nc1ccccc1N1CCOCC1
EC50 [2]: > 30000 nM

CCC(C(=O)Nc1ccccc1N1CCCC1)c1ccccc1F (racemic)
IC50 [1]: 440 nM
Ratio IC50 [3]: > 40

CCC(C(=O)Nc1ccccc1N1CCCC1)c1cccc(F)c1 (racemic)
IC50 [1]: 360 nM
Ratio IC50 [3]: > 40

CC(C(=O)Nc1ccccc1N1CCCC1)c1ccccc1 (racemic)
IC50 [1]: 260 nM

COc1cccc(CC(=O)Nc2ccccc2N2CCCC2)c1
EC50 [2]: 2350 nM

CCC(C(=O)Nc1ccccc1N1CCCC1)c1ccc(F)c(F)c1 (racemic)
IC50 [1]: 170 nM

CC[C@H](C(=O)Nc1ccccc1N1CCCCC1)c1ccccc1
Ratio IC50 [3]: > 40

O=C(Cc1cccc(Cl)c1)Nc1cccc(N2CCCC2)c1
EC50 [2]: 1020 nM

CCC(C(=O)Nc1ccccc1N(C)CC)c1ccccc1 (racemic)
IC50 [1]: > 30000 nM

CCC(C(=O)N(C)c1ccccc1N1CCCC1)c1ccccc1 (racemic)
IC50 [1]: > 30000 nM

CN(C(=O)Cc1ccccc1)c1ccccc1N1CCCC1
EC50 [2]: > 30000 nM

O=C(Cc1cccc(Cl)c1)Nc1ccccc1N1CCCC1
EC50 [2]: 170 nM

O=C(Cc1ccc(F)cc1)Nc1ccccc1N1CCCC1
EC50 [2]: 700 nM

O=C(Nc1ccccc1N1CCCC1)C1CCOc2ccccc21 (racemic)
IC50 [1]: > 30000 nM

CCC(C(=O)Nc1ccc(N2CCCC2)cc1)c1ccccc1 (configuration not stated)
IC50 [1]: 210 nM

CC(C)CC(C(=O)Nc1ccccc1N1CCCC1)c1ccccc1 (racemic)
IC50 [1]: 2220 nM

CCC(C(=O)Nc1ccccc1N1CCCC1)c1cccc(Cl)c1 (racemic)
IC50 [1]: 240 nM
Ratio IC50 [3]: > 40

O=C(Cc1cccc(Cl)c1)Nc1ccc(N2CCCC2)cc1
EC50 [2]: 8660 nM

CCC(C(=O)Nc1ccccc1-n1c(C)ccc1C)c1ccccc1 (racemic)
EC50 [2]: > 30000 nM

CCC(C(=O)Nc1ccccc1-n1ccnc1)c1ccccc1 (racemic)
IC50 [1]: > 30000 nM

Cc1cccc(CC(=O)Nc2ccccc2N2CCCC2)c1
EC50 [2]: 1320 nM

CCC(C(=O)Nc1cccc(N2CCCC2)c1)c1ccccc1 (racemic)
IC50 [1]: > 30000 nM

O=C(Cc1cccc(Cl)c1)Nc1ccccc1N1CCCCCC1
EC50 [2]: > 30000 nM

CCC(C(=O)Nc1ccccc1Cl)c1ccccc1 (racemic)
IC50 [1]: 15000 nM

CCC(C(=O)Nc1ccccc1N1CCCC1)c1ccc(Cl)cc1 (racemic)
IC50 [1]: 280 nM
Ratio IC50 [3]: > 40

CCCC(C(=O)Nc1ccccc1N1CCCC1)c1ccccc1 (racemic)
IC50 [1]: 320 nM

O=C(Cc1ccc(F)c(F)c1)Nc1ccccc1N1CCCC1
EC50 [2]: 1730 nM

O=C(Cc1ccccc1)Nc1ccccc1N1CCCC1
EC50 [2]: 743 nM

CCN(C)c1ccccc1NC(=O)Cc1cccc(Cl)c1
EC50 [2]: > 30000 nM

CCC(C(=O)Nc1ccccc1N1C(=O)CCC1=O)c1ccccc1 (racemic)
IC50 [1]: > 30000 nM

O=C(Cc1cccc(F)c1)Nc1ccccc1N1CCCC1
EC50 [2]: 490 nM

O=C(Nc1ccccc1N1CCCC1)C(c1ccccc1)C1CC1 (racemic)
IC50 [1]: 3500 nM

O=C(Cc1ccc(Cl)c(Cl)c1)Nc1ccccc1N1CCCC1
EC50 [2]: 1070 nM

O=C(Cc1ccc(Cl)cc1)Nc1ccccc1N1CCCC1
EC50 [2]: 800 nM

CCC(C(=O)Nc1ccccc1N1CCOCC1)c1ccccc1 (racemic)
IC50 [1]: 12700 nM

O=C(Nc1ccccc1N1CCCC1)C1(c2ccccc2)CC1
IC50 [1]: > 30000 nM

O=C(Cc1ccccc1F)Nc1ccccc1N1CCCC1
inhibition [4]: 26.6%

CCC(C(=O)Nc1ccccc1N1CCCC1)c1ccc(Cl)c(Cl)c1 (racemic)
IC50 [1]: 470 nM

CCC(C(=O)Nc1ccccc1N1CCCC1)c1cccc(C)c1 (racemic)
IC50 [1]: 330 nM
Ratio IC50 [3]: > 40

O=C(Cc1cccc(Cl)c1)Nc1ccccc1N1CCCCC1
EC50 [2]: 7090 nM

O=C(Cc1cccc(C(F)(F)F)c1)Nc1ccccc1N1CCCC1
EC50 [2]: 350 nM

CCC(C(=O)Nc1ccccc1N1CCCC1)c1ccccc1 (racemic)
IC50 [1]: 163 nM

CCC(C(=O)Nc1ccccc1N1CCCC1)c1ccc(OC)c(OC)c1 (racemic)
IC50 [1]: 20200 nM

CCC(C(=O)Nc1ccccc1N1CCCCCC1)c1ccccc1 (racemic)
IC50 [1]: > 30000 nM
